Four substances from paper PMC2943235 (Circulation research, 2010) can be followed below.

Experiment [1] concerns VCAM-1. It counts as cell-based, mouse. Conditions: 0.75 mg/ml; TNF-α-activated SVEC4/VCAM-1 cells. The gist of the method:
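SVEC4/VCAM-1 mouse endothelial cells were washed, then given test peptide, apoA-I or HDL at 0.75 mg/ml final for 18 h. TNF-α was added in serum-free medium (10 ng/ml final) for 5 h, and luciferase activity was measured. Activity was expressed per mg cellular protein, relative to vehicle-treated cells, as means ± SEM.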

Experiment [2] concerns THP-1 cells. It counts as cell-based, human. Particulars: (efflux from live cells minus fixed cells)/efflux from live cells x100%; 80 μg/ml; 4 h; compared with apoA-I.
The test system of experiment [3] is THP-1 cells. The experiment is described as follows: Cholesterol efflux from THP-1 cells, with or without LXR agonist. It counts as cell-based, human.

“Also recorded” adds a separate entry of the source.

“EKLKALLEKLLAKLKELL P- EKLKALLEKLLAKLKELL [ELK-2A]”: in experiment [1], the “Inhibition of VCAM-1 expression, in words” value is on record as “most active peptide”.

“EWLKELLEKLLEKLKELL- P- EWLKELLEKLLEKLKELL [ELK-1W]”: the “Specificity of cholesterol efflux, in words” value in experiment [2] was “exceptional specificity”. Moreover, the “Capacity to support (ABCA1-dependent) cholesterol efflux, in words” value (“Capacity to support” for short) in experiment [3] is reported as “modest capacity for the ABC-dependent efflux”.

On to “EKLKAKLEELKAKLEELL- P- EKAKAALEEAKAKAEELA”, for which the “Capacity to support” value in experiment [3] is listed as “very low overall capacity to support cholesterol efflux”.

In the case of “EKLKAKLEELKAKLEELL- P- EKLKAKLEELKAKLEELL [ELK-2A2K2E]”, in experiment [2], the “Specificity of cholesterol efflux, in words” value was “exceptional specificity”. In addition, the “Capacity to support” value in experiment [3] is “exceptional capacity to support cholesterol efflux, even exceeding that of apoA-I; also recorded: very active in ABCA1-dependent cholesterol efflux”.
